Calls of active or inactive are those of the source. No cut-off for these calls is given here.
Tests used:
[1] = Wound healing activity in rat IEC-18 cells assessed as reduction of cell migration at 10 uM after 24 hrs relative to control; format: functional; set-up: scale not given: the % may be the effect or the level left
Method in brief: (§1)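 Confluent IEC-18 cells (from 2.5 × 10^5 cells/mL seeding) were moved to 0.5% FBS DMEM and scraped. They were then treated with test substance at 10 and 100 μM, or dexamethasone 10 μM. Migration was counted blind as cells crossing the wound border in a defined area from 0 to 24 h, using photomicrographs at 200×. n = 10.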

[2] = Antiproliferative activity against rat IEC-18 cells at 10 uM after 24 hrs by MTT assay; format: cell-based; conditions: iec-18, 24 h
Mus musculus [3] = experiment: Antiinflammatory activity in C57BL/6 mouse DSS-induced chronic colitis model assessed as decrease in severity of progressive chronic injury at 500 mg/kg/day administered through diet for total of 4 weeks for alternative weeks with water measured after 56 days; format: functional, organism-based
Mus musculus [4] = experiment: (§2) Antiinflammatory activity in C57BL/6 mouse DSS-induced chronic colitis model assessed as up regulation of annexin A1 mRNA expression in colon at 500 mg/kg/day administered through diet for total of 4 weeks for alternative weeks with water measured after 56 days by RT-PCR analysis relative to DSS-treated control; format: functional
Method in brief: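 Female C57BL/6 mice (6−8 weeks, 18−20 g) got four cycles of 7 days DSS in drinking water (1% cycles 1–2, 2% cycles 3–4) then 7 days water, with diet at 0.25% test agent throughout. Colons were taken at day 56. cDNA from 500 ng RNA was amplified with annexin A1 primers (25 cycles: 94/60/72 °C, 1 min each) and run on 2% agarose gel.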

Mus musculus [5] = experiment: Antiinflammatory activity in C57BL/6 mouse DSS-induced chronic colitis model assessed as prevention of body weight loss at 500 mg/kg/day administered through diet for total of 4 weeks for alternative weeks with water measured after 56 days; format: functional, organism-based
Mus musculus [6] = experiment: Antiinflammatory activity in C57BL/6 mouse DSS-induced chronic colitis model assessed as reduction of edema at 500 mg/kg/day administered through diet for total of 4 weeks for alternative weeks with water measured after 56 days by hematoxylin-eosin staining; format: functional, organism-based
Mus musculus [7] = experiment: as §2, with “decrease in myeloperoxidase activity measured reduction” for “up regulation”, “neutrophil accumulation” for “annexin A1 mRNA expression”, “spectrophotometric” for “RT-PCR”, “mouse” for “control”; format: functional; set-up: scale not given: the % may be the effect or the level left
Method in brief: (§3)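 Female C57BL/6 mice, 6−8 weeks, 18−20 g. Four DSS cycles in drinking water (1% in cycles 1–2, 2% in cycles 3–4; each 7 days DSS, then 7 days water). Diet held 0.25% test substance (about 500 mg/kg/day). Colons taken at day 56 and homogenized in 80 mM phosphate pH 5.4 with 0.5% HTAB. MPO read with TMB/H2O2, 37 °C 3 min, 630 nm. EPO read with o-phenylenediamine/H2O2, 2 min room temperature, 490 nm. NAG read with 4-nitrophenyl N-acetyl-β-D-glucosaminide, 37 °C 5 min, 405 nm. Mean ± SEM, n = 7.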

Mus musculus [8] = experiment: Antiinflammatory activity in C57BL/6 mouse DSS-induced chronic colitis model assessed as reduction of stool consistency at 500 mg/kg/day administered through diet for total of 4 weeks for alternative weeks with water measured after 56 days; format: functional, organism-based
Method in brief: (§4)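 Mice and schedule as in the chronic DSS model: four 7-day DSS cycles (1%, 1%, 2%, 2%), each followed by 7 days water, with a diet containing 0.25% test substance. At day 56, stool consistency (normal, loose, diarrhea) and gross rectal bleeding (visible fecal blood, anal examination) were scored within the DAI. n = 10.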

Mus musculus [9] = experiment: as §2, with “downregulation” for “up regulation”, “COX-2” for “annexin A1 mRNA”, “Western blot” for “RT-PCR”, “mouse” for “control”; format: functional
[10] = Wound healing activity in rat IEC-18 cells assessed as induction of wound closure at 100 uM after 24 hrs relative to dexamethasone; format: functional; method in brief: as §1
Mus musculus [11] = experiment: Toxicity in C57BL/6 mouse assessed as effect on viability at 500 mg/kg/day administered through diet for total of 4 weeks for alternative weeks with water measured after 56 days; format: organism-based; conditions: in vivo, 1344 h
[12] = Antiproliferative activity against rat IEC-18 cells at 10 to 100 uM after 24 hrs by MTT assay; format: cell-based; conditions: iec-18, 24 h
Method in brief: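 IEC-18 rat epithelial cells (passages 18–22) were seeded at 2.5 × 10^5 cells/mL in DMEM (4.5 g/L glucose, 5% FBS). After 24 h the medium was switched to 0.5% FBS and test substance was added at 10 and 100 μM, with dexamethasone 10 μM as reference. Proliferation was read by MTT at 24 h. n = 10.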

Mus musculus [13] = experiment: Antiinflammatory activity in C57BL/6 mouse DSS-induced chronic colitis model assessed as reduction of colon weight to length ratio at 500 mg/kg/day administered through diet for total of 4 weeks for alternative weeks with water measured after 56 days; format: functional, organism-based
Method in brief: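 Female C57BL/6 mice received four DSS cycles: 7 days DSS in drinking water (1%, then 2% in cycles 3–4) followed by 7 days water. Diet contained 0.25% test substance, about 500 mg/kg/day. At day 56, colons were removed, rinsed in cold PBS, blotted, weighed and measured to give weight/length (mg/cm). n = 10.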

Mus musculus [14] = experiment: (§5) Antiinflammatory activity in C57BL/6 mouse DSS-induced chronic colitis model assessed as decrease in eosinophil peroxidase activity measured reduction of eosinophil accumulation in colon at 500 mg/kg/day administered through diet for total of 4 weeks for alternative weeks with water measured after 56 days by spectrophotometric analysis relative to DSS-treated mouse; format: functional; set-up: scale not given: the % may be the effect or the level left; method in brief: as §3
Mus musculus [15] = experiment: (§6) Antiinflammatory activity in C57BL/6 mouse DSS-induced chronic colitis model assessed as downregulation of p38 MAPK phosphorylation in colon at 500 mg/kg/day administered through diet for 4 weeks measured after 56 days by Western blot analysis relative to DSS-treated mouse; format: functional
Mus musculus [16] = experiment: Antiinflammatory activity in C57BL/6 mouse DSS-induced chronic colitis model assessed as inhibition of IL-1beta production in colon at 500 mg/kg/day administered through diet for total of 4 weeks for alternative weeks with water measured after 56 days by ELISA relative to DSS-treated mouse; format: functional; conditions: C57BL/6, Colon
Method in brief: (§7)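 Mice were female C57BL/6 on the chronic DSS schedule: 1% DSS in cycles 1–2, 2% in cycles 3–4, each cycle 7 days DSS then 7 days water. Diet carried 0.25% test substance for 56 days. Colon powder was suspended 20% w/v in PBS/0.1% NP-40, sonicated and spun at 20000g. IL-6, IL-1β and IL-10 were measured in supernatants by ELISA as pg/mL per mg protein. Mean ± SEM, n = 7.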

Mus musculus [17] = experiment: Antiinflammatory activity in C57BL/6 mouse DSS-induced chronic colitis model assessed as effect on NFkappaB pathway in colon at 500 mg/kg/day administered through diet for total of 4 weeks for alternative weeks with water measured after 56 days by Western blot analysis; format: functional, organism-based
Mus musculus [18] = experiment: as §6, with “iNOS expression” for “p38 MAPK phosphorylation”, “for total of” for “for”, “weeks for alternative weeks with water” for “weeks”; format: functional
Mus musculus [19] = experiment: as §5, with “N-acetylglucosaminidase” for “eosinophil peroxidase”, “macrophage” for “eosinophil”; format: functional; set-up: scale not given: the % may be the effect or the level left; method in brief: as §3
Mus musculus [20] = experiment: Antiinflammatory activity in C57BL/6 mouse DSS-induced chronic colitis model assessed as leukocyte infiltration into mucosal tissue at 500 mg/kg/day administered through diet for total of 4 weeks for alternative weeks with water measured after 56 days by hematoxylin-eosin staining; format: functional, organism-based
Mus musculus [21] = experiment: Antiinflammatory activity in C57BL/6 mouse DSS-induced chronic colitis model assessed as reduction of mucosal injury at 500 mg/kg/day administered through diet for total of 4 weeks for alternative weeks with water measured after 56 days by hematoxylin-eosin staining; format: functional, organism-based
IEC-18 [22] = experiment: Inhibition of p38 MAPK-induced COX-2 expression in rat IEC-18 cells at 100 uM incubated for 1 hr prior to LPS challenge measured after 24 hrs by Western blot analysis; format: cell-based
Method in brief: (§8)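 IEC-18 cells were seeded at 2.5 × 10^5 cells/mL in DMEM with 5% FBS; after 24 h the medium was switched to 0.5% FBS. Cells were pretreated 1 h with test substance at 100 μM (SB 203580 10 μM as reference), then given LPS 1 μg/mL. Phospho-p38 was read at 30 min and COX-2 at 24 h by Western blot (25 μg protein, 1:1000 antibodies, β-actin normalized). n = 6.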

[23] = Wound healing activity in rat IEC-18 cells assessed as induction of wound closure at 10 uM after 24 hrs relative to dexamethasone; format: functional; method in brief: as §1
Mus musculus [24] = experiment: Antiinflammatory activity in C57BL/6 mouse DSS-induced chronic colitis model assessed as reduction of rectal bleeding at 500 mg/kg/day administered through diet for total of 4 weeks for alternative weeks with water measured after 56 days; format: functional, organism-based; method in brief: as §4
Mus musculus [25] = experiment: Antiinflammatory activity in C57BL/6 mouse DSS-induced chronic colitis model assessed as inhibition of IL-6 production in colon at 500 mg/kg/day administered through diet for total of 4 weeks for alternative weeks with water measured after 56 days by ELISA relative to DSS-treated mouse; format: functional; conditions: C57BL/6, Colon; method in brief: as §7
IEC-18 [26] = experiment: Inhibition of LPS-induced p38 MAPK phosphorylation in rat IEC-18 cells at 100 uM incubated for 1 hr prior to LPS challenge measured after 30 mins by Western blot analysis; format: cell-based; method in brief: as §8
Mus musculus [27] = experiment: Antiinflammatory activity in C57BL/6 mouse DSS-induced chronic colitis model assessed as induction of IL-10 production in colon at 500 mg/kg/day administered through diet for total of 4 weeks for alternative weeks with water measured after 56 days by ELISA relative to DSS-treated mouse; format: functional; conditions: C57BL/6, Colon; method in brief: as §7
IEC-18 [28] = experiment: Inhibition of p38 MAPK-induced COX-2 expression in rat IEC-18 cells at 10 uM incubated for 1 hr prior to LPS challenge measured after 24 hrs by Western blot analysis; format: cell-based
Method in brief: (§9)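 IEC-18 rat intestinal epithelial cells were seeded at 2.5 × 10^5 cells/mL in DMEM (4.5 g/L glucose, 5% FBS) at 37 °C and 5% CO2. After 24 h the medium was switched to 0.5% FBS. Cells were pretreated with compound for 1 h, then stimulated with LPS 1 μg/mL: 30 min for phospho-p38 and 24 h for COX-2. Cytosolic protein (25 μg) was run on Western blots. Each result is the mean of at least three independent experiments.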

IEC-18 [29] = experiment: Inhibition of LPS-induced p38 MAPK phosphorylation in rat IEC-18 cells at 10 uM incubated for 1 hr prior to LPS challenge measured after 30 mins by Western blot analysis; format: cell-based; method in brief: as §9

C[C@@H]1C[C@H]2[C@@H]3CCC4=CC(=O)C=C[C@]4(C)[C@@]3(F)[C@@H](O)C[C@]2(C)[C@@]1(O)C(=O)CO [DEXAMETHASONE]
Activity [1]: 20% | Activity [2]: Non-toxic

C/C=C1/[C@H](O[C@@H]2O[C@H](CO)[C@@H](O)[C@H](O)[C@H]2O)OC=C(C(=O)OC)[C@H]1CC(=O)OCCc1ccc(O)c(O)c1 [OLEUROPEIN]
Activity (Mus musculus [3]): Active | fold change (FC) (Mus musculus [4]): 46 | Activity (Mus musculus [5]): Active | Activity (Mus musculus [6]): Active | Activity (Mus musculus [7]): 36% | Activity (Mus musculus [8]): Active | Activity (Mus musculus [9]): 68% | Activity [10]: 80% | Activity (Mus musculus [11]): Non-toxic | Activity [12]: Non-toxic | Activity (Mus musculus [13]): Active | Activity (Mus musculus [14]): 46% | Activity (Mus musculus [15]): <=65% | inhibition in vivo at 500 mg/kg/day (Mus musculus [16]): 25% | Activity (Mus musculus [17]): inactive | Activity (Mus musculus [18]): 58% | Activity (Mus musculus [19]): 42% | Activity (Mus musculus [20]): Active | Activity (Mus musculus [21]): Active | inhibition (IEC-18 [22]): 83% | Activity [23]: 57% | Activity (Mus musculus [24]): Active | inhibition in vivo at 500 mg/kg/day (Mus musculus [25]): 37% | inhibition (IEC-18 [26]): Active | induction in vivo at 500 mg/kg/day (Mus musculus [27]): 34%

C[S+]([O-])c1ccc(-c2nc(-c3ccc(F)cc3)c(-c3ccncc3)[nH]2)cc1 (centres undefined)
inhibition (IEC-18 [28]): 70% | inhibition (IEC-18 [29]): Active
